# Test results reported in paper PMC9414273 (Clinical Cancer Research, 2021).
# Where two headings read alike, the source gives them in different places.
# Tests used:
# [1] = tested on: patients with advanced cancer; test: Safety and tolerability: treatment-emergent adverse events; format: in vivo, human
# Procedure, shortened: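 Patients aged 18 or over with ECOG 0–1 got oral test compound twice daily, 2w/2w or 3w/1w per 28-day cycle, in a 3+3 escalation. Each dose level had at least 3 DLT-evaluable patients. AEs graded by CTCAE v4.03, and investigators judged relation to treatment. AE frequency and percentage given per arm for all patients dosed.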
# [2] = Plasma pharmacokinetics of LY3200882; format: in vivo, human
# Procedure, shortened: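 Oral test compound twice daily on 2w/2w or 3w/1w schedules, 5–50 mg. Plasma measured by validated LC-MS/MS. Cmax, tmax, AUC, CL/F and V/F estimated noncompartmentally. Dose proportionality tested by a power model on log-transformed Cmax and AUC with dose as fixed effect. Steady state and accumulation inferred from t1/2.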
# [3] = tested on: patients with advanced or metastatic cancers; test: Antitumor activity; format: in vivo, human; settings: for median PFS: advanced cancers
# [4] = tested on: patients with grade 4 glioma; test: Antitumor activity; format: in vivo, human
# Procedure, shortened: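 Patients with grade 4 glioma (IDH1/2-mutant or IDH wild-type) got oral test compound twice daily in 28-day cycles: dose escalation on 2w/2w or 3w/1w, expansion at 50 mg 2w/2w. RANO response by CT or MRI at baseline and days 22–28 of every other cycle until confirmed progression or withdrawal. CR/PR confirmed and reported as frequency. PFS and OS by Kaplan–Meier.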
# [5] = cited from earlier work; for NOAEL daily AUC threshold for cardiotoxicity: established preclinically in rats and dogs
# [6] = tested on: 4T1-luciferase–positive preclinical tumor models of triple-negative breast cancer; settings: in vitro and in vivo; cited from earlier work
# T-cell proliferation = settings: preclinical; cited from earlier work
# [7] = tested on: patients with pancreatic cancer; settings: patients with treatment-naïve advanced pancreatic cancer; cited from earlier work
# [8] = Any grade, Japanese cohort (N = 9)
# [9] = Any grade, grade 4 glioma expansion, RP2D 2w/2w (N = 40)
# [10] = Any grade, schedule A 2w/2w escalation (N = 30)
# [11] = Any grade, schedule B 3w/1w escalation (N = 32)
# [12] = Grade ≥3, Japanese cohort (N = 9)
# [13] = Grade ≥3, grade 4 glioma expansion, RP2D 2w/2w (N = 40)
# [14] = Grade ≥3, schedule A 2w/2w escalation (N = 30)
# [15] = Grade ≥3, schedule B 3w/1w escalation (N = 32)
# [16] = of a total of 139 patients, LY3200882-based therapies
# [17] = schedule A 2w/2w escalation (N = 30)
# [18] = schedule B 3w/1w escalation (N = 32)
# [19] = grade 4 glioma expansion, RP2D 2w/2w (N = 40)
# [20] = single patient, IDH WT grade 4 glioma, monotherapy 50 mg twice a day 2w/2w
molecule,measurement,setting,value
CC(C)(O)c1cc(Nc2cc(Oc3cn(C4CC4)nc3C3CCOCC3)ccn2)ccn1 [LY3200882],Dose-limiting toxicities,[1]; 2w/2w and 3w/1w schedules,not observed
same,Recommended phase II dose (RP2D),[1]; 2w/2w schedule,50 mg twice a day
same,Recommended phase II dose (RP2D),[1]; 3w/1w schedule,35 mg twice a day
same,ALT increased (study treatment-related AE),[1]; [8],1 (11) n (%)
same,Anemia (study treatment-related AE),[1]; [8],1 (11) n (%)
same,Fatigue (study treatment-related AE),[1]; [8],0 (0) n (%)
same,Nausea (study treatment-related AE),[1]; [8],1 (11) n (%)
same,Subjects with ≥1 TEAE related to study treatment,[1]; [8],3 (33) n (%)
same,ALT increased (study treatment-related AE),[1]; [9],0 (0) n (%)
same,Anemia (study treatment-related AE),[1]; [9],0 (0) n (%)
same,Fatigue (study treatment-related AE),[1]; [9],4 (10) n (%)
same,Nausea (study treatment-related AE),[1]; [9],0 (0) n (%)
same,Subjects with ≥1 TEAE related to study treatment,[1]; [9],10 (25) n (%)
same,ALT increased (study treatment-related AE),[1]; [10],0 (0) n (%)
same,Anemia (study treatment-related AE),[1]; [10],1 (3) n (%)
same,Fatigue (study treatment-related AE),[1]; [10],0 (0) n (%)
same,Nausea (study treatment-related AE),[1]; [10],1 (3) n (%)
same,Subjects with ≥1 TEAE related to study treatment,[1]; [10],10 (33) n (%)
same,ALT increased (study treatment-related AE),[1]; [11],2 (6) n (%)
same,Anemia (study treatment-related AE),[1]; [11],1 (3) n (%)
same,Fatigue (study treatment-related AE),[1]; [11],1 (3) n (%)
same,Nausea (study treatment-related AE),[1]; [11],1 (3) n (%)
same,Subjects with ≥1 TEAE related to study treatment,[1]; [11],10 (31) n (%)
same,ALT increased (study treatment-related AE),[1]; [12],0 (0) n (%)
same,Anemia (study treatment-related AE),[1]; [12],0 (0) n (%)
same,Fatigue (study treatment-related AE),[1]; [12],0 (0) n (%)
same,Nausea (study treatment-related AE),[1]; [12],0 (0) n (%)
same,Subjects with ≥1 TEAE related to study treatment,[1]; [12],0 (0) n (%)
same,ALT increased (study treatment-related AE),[1]; [13],0 (0) n (%)
same,Anemia (study treatment-related AE),[1]; [13],0 (0) n (%)
same,Fatigue (study treatment-related AE),[1]; [13],0 (0) n (%)
same,Nausea (study treatment-related AE),[1]; [13],0 (0) n (%)
same,Subjects with ≥1 TEAE related to study treatment,[1]; [13],0 (0) n (%)
same,ALT increased (study treatment-related AE),[1]; [14],0 (0) n (%)
same,Anemia (study treatment-related AE),[1]; [14],0 (0) n (%)
same,Fatigue (study treatment-related AE),[1]; [14],0 (0) n (%)
same,Nausea (study treatment-related AE),[1]; [14],0 (0) n (%)
same,Subjects with ≥1 TEAE related to study treatment,[1]; [14],0 (0) n (%)
same,ALT increased (study treatment-related AE),[1]; [15],0 (0) n (%)
same,Anemia (study treatment-related AE),[1]; [15],0 (0) n (%)
same,Fatigue (study treatment-related AE),[1]; [15],0 (0) n (%)
same,Nausea (study treatment-related AE),[1]; [15],0 (0) n (%)
same,Subjects with ≥1 TEAE related to study treatment,[1]; [15],0 (0) n (%)
same,Cardiovascular AEs,[1]; LY3200882 as monotherapy,no cardiovascular AEs were observed
same,Deaths related to study treatment,[1]; overall,none
same,Patients with SAEs related to study drug,"[1]; overall, 3 patients, only in combination expansion arms",2.2%
same,Patients with at least 1 serious AE (SAE),"[1]; overall, 24 patients",17.3%
same,Deaths reported in the study,"[1]; overall, 63 deaths",45.3%
same,Patients with TEAEs that were study-treatment (LY3200882) related,"[1]; overall, all arms, 55 patients",39.6%
same,Patients who experienced ≥1 TEAE,"[1]; overall, all arms, 130 of 139 treated patients",93.5%
same,PK profile linearity,[2]; 5- to 50-mg dose range,linear with dose and time
same,Doses after which steady state would be achieved,[2]; based on the short t1/2,2 doses
same,Time at which peak concentration was reached after administration,"[2]; oral, patients",2 h
same,mean CL/F,"[2]; oral, patients",57.3 L/h
same,mean V/F,"[2]; oral, patients",559 L
same,Accumulation ratio,"[2]; steady state, twice a day, based on the short t1/2",1.4 fold
same,Effect on its own metabolism,[2]; suggested by PK constant over time,neither an inhibitor nor an inducer of its own metabolism
same,median OS,"[3]; 35 mg twice a day 3w/1w (8 patients), 95% CI 2.6–NE",4.0 months
same,median OS,"[3]; 50 mg twice a day 2w/2w (17 patients), 95% CI 1.2–11.4",6.1 months
same,Best overall response: CR,[3]; Japanese cohort (N = 9),0 (0) n (%)
same,Best overall response: Nonevaluable,[3]; Japanese cohort (N = 9),1 (11) n (%)
same,Best overall response: PR,[3]; Japanese cohort (N = 9),0 (0) n (%)
same,Best overall response: Progressive disease,[3]; Japanese cohort (N = 9),8 (89) n (%)
same,Best overall response: SD,[3]; Japanese cohort (N = 9),0 (0) n (%)
same,DCR (CR/PR/SD),[3]; Japanese cohort (N = 9),0 (0) n (%)
same,ORR (CR/PR),[3]; Japanese cohort (N = 9),0 (0) n (%)
same,median PFS,"[3]; 35 mg twice a day 3w/1w (n = 8), 95% CI 0.8–2.6",1.7 months
same,median PFS,"[3]; 50 mg twice a day 2w/2w (n = 17), 95% CI 0.9–2.0",1.8 months
same,Patients who achieved radiologic CR/PR,[3]; [16],11 patients
same,Patients who had SD,[3]; [16],28 patients
same,DCR,[3]; overall study population,28.1%
same,Best overall response: CR,[3]; [17],0 (0) n (%)
same,Best overall response: Nonevaluable,[3]; [17],8 (27) n (%)
same,Best overall response: PR,[3]; [17],1 (3) n (%)
same,Best overall response: Progressive disease,[3]; [17],15 (50) n (%)
same,Best overall response: SD,[3]; [17],6 (20) n (%)
same,DCR (CR/PR/SD),[3]; [17],7 (23) n (%)
same,ORR (CR/PR),[3]; [17],1 (3) n (%)
same,Best overall response: CR,[3]; [18],0 (0) n (%)
same,Best overall response: Nonevaluable,[3]; [18],4 (13) n (%)
same,Best overall response: PR,[3]; [18],1 (3) n (%)
same,Best overall response: Progressive disease,[3]; [18],20 (63) n (%)
same,Best overall response: SD,[3]; [18],7 (22) n (%)
same,DCR (CR/PR/SD),[3]; [18],8 (25) n (%)
same,ORR (CR/PR),[3]; [18],1 (3) n (%)
same,Duration of response (RANO PR),"[4]; dose escalation, 1 patient IDH 1–mutant grade 4 glioma, 3w/1w schedule",3.9 months
same,Duration of response (RANO PR),"[4]; dose escalation, 1 patient IDH WT grade 4 glioma, 2w/2w schedule",19 months
same,Duration of response (RANO PR),"[4]; dose-expansion arm, 1 patient IDH WT grade 4 glioma, 50 mg twice a day 2w/2w",5.6 months
same,median OS,"[4]; dose-expansion arm, 15 patients with recurrent IDH mutant grade 4 glioma, 95% CI 7.3–NE",10.6 months
same,median OS,"[4]; dose-expansion arm, 25 patients with IDH WT grade 4 glioma, 95% CI 4.6–9.7",8.2 months
same,median PFS,"[4]; dose-expansion arm, IDH mutant, 95% CI 1.3–1.8",1.7 months
same,Best overall response: CR,[4]; [19],0 (0) n (%)
same,Best overall response: Nonevaluable,[4]; [19],7 (18) n (%)
same,Best overall response: PR,[4]; [19],1 (3) n (%)
same,Best overall response: Progressive disease,[4]; [19],26 (65) n (%)
same,Best overall response: SD,[4]; [19],6 (15) n (%)
same,DCR (CR/PR/SD),[4]; [19],7 (18) n (%)
same,ORR (CR/PR),[4]; [19],1 (3) n (%)
same,Time remained on trial,[4]; [20],30.4 months
same,Tumor reduction by RANO assessment,[4]; [20],94%
same,NOAEL daily AUC threshold for cardiotoxicity,[5]; 2w/2w schedule,3.4 mg X h/L
same,NOAEL daily AUC threshold for cardiotoxicity,[5]; 3w/1w schedule,1.56 mg X h/L
same,NOAEL for cardiotoxicity (AUC),[5]; nonclinical toxicology studies,3.4 mg X hours/L
same,Effect on tumors in 4T1 models,[6],durable tumor regression
same,Immunomodulatory effects,T-cell proliferation,induction of T-cell proliferation
FOLFIRINOX,ORR,[7],31.6%
